74 sequences from the array DNA melting data of Ke et al. (doi:10.1101/2024.01.08.574731) can be followed below.

The nature of series [1]: folding enthalpy; higher = less favourable; fluorescence melt of hairpins on a sequencing array, two-state fit. To be noted: sodium 0.088 M. An outline of the steps: (§1)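 Folding enthalpy and melting temperature were estimated with bootstrapped two-state fits and combined across four replicates by inverse-variance weighting, with fitted temperatures raised by 9.35 °C to match UV melts. The data were Cy3 fluorescence of library hairpins, with annealed Cy3 and quencher oligos, on a sequenced MiSeq flow cell in 50 mM Na-HEPES pH 8.0, 25 mM NaCl, imaged in 2.5 °C steps up to 60 °C and normalised to pre-quench Cy3 and control constructs.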

Series [2] in a line: melting temperature; fluorescence melt of hairpins on a sequencing array, two-state fit, raised by 9.35 °C to match UV melts. The settings on record: sodium 0.088 M. The method, boiled down:
as §1

Turning to GATCCAAACATGGATC ((((((....)))))), in series [1], the folding enthalpy is -32.7 kcal/mol. In series [2], the Tm is 50.8 °C.
In the same order, the values of GGTGACCCGAAAGGGACC (((..(((....)))))) are -14.5 kcal/mol and 38.1 °C.
The matching figures for CGAGACGGAAACGTTTCG (((.(((....))).))): -41.5 kcal/mol and 49.6 °C.
Regarding GATCGAGGCCTCGATC ((((((....)))))), the folding enthalpy in series [1] is -49.1 kcal/mol. Further, the Tm in series [2] stood at 62.2 °C.
On to GGTGACCGAAAGGTGACC (((.(((....))).))), for which, in series [1], the folding enthalpy was -42.5 kcal/mol. In series [2], the Tm was found to be 54.4 °C.
Turning to GGGACTCGAAAGAGACCC (((.(((....))).))), the folding enthalpy in series [1] was -39.2 kcal/mol. Besides, the Tm in series [2] was determined as 59.5 °C.
Consider GCCGCGCGAAAGCTTGGC (((..((....))..))), for which the folding enthalpy in series [1] is -22.7 kcal/mol. The Tm in series [2] came out at 55.1 °C.
The matching figures for GCCGGGCGAAAGCGCTGC ((.(.((....)).).)): -20.3 kcal/mol and 43 °C.
The matching figures for GATCAACGCATTGATC ((((((....)))))): -34.6 kcal/mol and 46.2 °C.
As to CGCACGGAAACGTAGCG ((((((....))).))), the folding enthalpy in series [1] is -30.4 kcal/mol. In series [2], the Tm was 53.8 °C.
Consider GATCCAAGGTTGGATC ((((((....)))))), for which the folding enthalpy in series [1] is -37.5 kcal/mol. Also, in series [2], the Tm was 51.4 °C.
For GATCGGCTAACCGATC ((((((....)))))), the folding enthalpy in series [1] is -42.2 kcal/mol. The Tm in series [2] stood at 56.5 °C.
In the same order, the values of GTTATGGGAAACCGTAAC ((((.((....)).)))) are -33.2 kcal/mol and 44.2 °C.
Regarding GCCAGACGAAAGTCAGGC (((.(((....))).))), the folding enthalpy in series [1] is -32.6 kcal/mol. In addition, the Tm in series [2] was found to be 64.8 °C.
For the sequence GACTATGGAAACATAGCC (.(((((....))))).), in series [1], the folding enthalpy is -22.6 kcal/mol. In series [2], the Tm was determined as 35.7 °C.
The matching figures for GTGTGGGGAAACCTACGC (.((.((....)).)).): -24.1 kcal/mol and 39.2 °C.
As to GATCAAGGCATTGATC ((((((....)))))), the folding enthalpy in series [1] was -34.5 kcal/mol. Also, in series [2], the Tm stood at 50.5 °C.
The matching figures for GATCAGAAGGCTGATC ((((((....)))))): -29.4 kcal/mol and 45.8 °C.
On to GATCTACAGATAGATC ((((((....)))))), for which, in series [1], the folding enthalpy is -26.6 kcal/mol. The Tm in series [2] was 37.3 °C.
The matching figures for GCCACGGGAAACCGTGAC (.(((((....))))).): -16.5 kcal/mol and 51.1 °C.
With GCGGGTCTCCGC ((((....)))), in series [1], the folding enthalpy is -22.9 kcal/mol. Further, in series [2], the Tm is 67.7 °C.
Take GATCTGAACCCAGATC ((((((....)))))): the folding enthalpy in series [1] is -28.8 kcal/mol. Also, the Tm in series [2] was determined as 46.1 °C.
CGCGTCGGAAACGATGCG (((.(((....))).))): in series [1], the folding enthalpy was -54.9 kcal/mol. Moreover, the Tm in series [2] came to 62.4 °C.
The matching figures for GTCACGGGAAACTGTGGC (.(((.(....).))).): -31.9 kcal/mol and 44.4 °C.
GATAACGGAAACGCTATC ((((.((....)).)))): the folding enthalpy in series [1] is -29.5 kcal/mol. The Tm in series [2] stood at 34.4 °C.
As for GTGAAAGGAAACCTTCAC (((((.(....).))))), in series [1], the folding enthalpy was -27 kcal/mol. Besides, in series [2], the Tm amounted to 36.5 °C.
The matching figures for GGCTTGGGAAACCAGGTC (.(.(((....))).).): -23.2 kcal/mol and 37 °C.
The matching figures for GCGTGCGGAAACGCGTGC ((..(((....)))..)): -27.6 kcal/mol and 53.5 °C.
Consider GTTCGCGAAAGCGTTAAC ((((((....)))..))), for which the folding enthalpy in series [1] is -10.9 kcal/mol. Also, the Tm in series [2] is 27.8 °C.
The matching figures for GCTATAGCGAAAGCTAGC (((..(((....)))))): -18 kcal/mol and 44.6 °C.
The matching figures for GCTGTGCGAAAGCAGAGC (((.(((....))).))): -56 kcal/mol and 57.8 °C.
The matching figures for GTAAGACGAAAGTCTAC (((.(((....)))))): -14.6 kcal/mol and 41.7 °C.
Turning to GATTTCCCGAAAGGGATC (((..(((....)))))), the folding enthalpy in series [1] was -10.4 kcal/mol. Besides, the Tm in series [2] is 26.2 °C.
Turning to GCGTTCGAAAGAACTCGC ((((((....)))..))), in series [1], the folding enthalpy was -17 kcal/mol. Besides, the Tm in series [2] was found to be 44.7 °C.
The matching figures for GTTGGCGAAAGCCGAAC ((((((....))).))): -13.8 kcal/mol and 50.5 °C.
The matching figures for GACCCGGGAAACCAGGCC (.((.((....)).)).): -10.8 kcal/mol and 24.7 °C.
For the sequence GCTCTGCGAAAGCACAGC (((.(((....))).))), the folding enthalpy in series [1] is -25.6 kcal/mol. The Tm in series [2] came to 38.6 °C.
In the same order, the values of GTTGCTCGAAAGAGAAAC (((.(((....))).))) are -32.3 kcal/mol and 48 °C.
As to GCCGTTGGAAACGACGGC (((((.(....).))))), the folding enthalpy in series [1] is -38 kcal/mol. For the same sequence, in series [2], the Tm turned out to be 66.1 °C.
Take GATCGGACCTCCGATC ((((((....)))))): the folding enthalpy in series [1] was -40.7 kcal/mol. In addition, the Tm in series [2] stood at 56.6 °C.
GGTTAGGGAAACCTAGTC (..((((....))))..): the folding enthalpy in series [1] was -11.7 kcal/mol. Further, the Tm in series [2] is 28.7 °C.
For GATCCGGGTGCGGATC ((((((....)))))), in series [1], the folding enthalpy is -41 kcal/mol. The Tm in series [2] is 63.2 °C.
Take GTGTTTGGAAACAAACGC (.(((((....))))).): the folding enthalpy in series [1] was -32.3 kcal/mol. For the same sequence, in series [2], the Tm was 51 °C.
For the sequence GAATTCGGAAACGAACTC ((.((((....)))).)), the folding enthalpy in series [1] was -17.4 kcal/mol. In addition, the Tm in series [2] turned out to be 33.7 °C.
As for GCGAGGTGTCGC ((((....)))), the folding enthalpy in series [1] was -5.64 kcal/mol. In addition, the Tm in series [2] amounted to 65.7 °C.
Regarding GCTTGAGGAAACCCAAGC (((((.(....).))))), the folding enthalpy in series [1] is -37 kcal/mol. The Tm in series [2] came out at 46 °C.
The matching figures for GTCAATCGAAAGATGAC (((.(((....)))))): -25.7 kcal/mol and 45.9 °C.
The matching figures for GCTTGGCCGAAAGGCAGC (((..(((....)))))): -14.4 kcal/mol and 46.9 °C.
In the same order, the values of GTGGGAGGAAACTCCCGC (.(((((....))))).) are -33.4 kcal/mol and 56.7 °C.
Regarding GATTTGGAAACAAATC ((((((....)))))), the folding enthalpy in series [1] was -40.2 kcal/mol. Moreover, the Tm in series [2] is 48.5 °C.
Turning to GTGTAGCGAAAGCTCCAC (((.(((....))).))), in series [1], the folding enthalpy is -31.7 kcal/mol. Further, the Tm in series [2] is 48 °C.
The matching figures for GGTCACGAAAGTGTGACC ((((((....)))..))): -33.8 kcal/mol and 56.3 °C.
In the same order, the values of GTTGGCCGAAAGGCAAAC (((.(((....))).))) are -21.8 kcal/mol and 56.8 °C.
As to GATCTGAATACAGATC ((((((....)))))), in series [1], the folding enthalpy was -39.7 kcal/mol. Also, the Tm in series [2] was 47.7 °C.
In the same order, the values of GTGACCGAAAGGTTGCAC ((((((....)))..))) are -13.8 kcal/mol and 42.2 °C.
The matching figures for GTAGTCTCGAAAGAGTAC (((..(((....)))))): -17.3 kcal/mol and 31.9 °C.
In the case of GGTGACGAAAGTCGTACC ((((((....)))..))), the folding enthalpy in series [1] is -15.6 kcal/mol. In series [2], the Tm amounted to 46.2 °C.
Consider GGAAACCCGAAAGGGTCC (((..(((....)))))), for which the folding enthalpy in series [1] is -11.7 kcal/mol. For the same sequence, the Tm in series [2] is 35 °C.
The matching figures for GCACACGGAAACGTGCGC ((.((((....)))).)): -42.2 kcal/mol and 60.5 °C.
The matching figures for GCGGCCGACCGC ((((....)))): -26.7 kcal/mol and 57.6 °C.
In the same order, the values of GCTTACGAAAGTATTAGC ((((((....)))..))) are -23.9 kcal/mol and 33.5 °C.
As to GATCTTGATTAAGATC ((((((....)))))), the folding enthalpy in series [1] was -26.6 kcal/mol. Besides, in series [2], the Tm stood at 41.8 °C.
The matching figures for GGCGTAGAAATACGCC ((((((....)))))): -37.5 kcal/mol and 66.1 °C.
The matching figures for GATCACTGAGGTGATC ((((((....)))))): -40.5 kcal/mol and 59.4 °C.
For the sequence GATCTTGGTAAAGATC ((((((....)))))), in series [1], the folding enthalpy was -41.3 kcal/mol. Moreover, the Tm in series [2] was found to be 53.5 °C.
The matching figures for GTGCGCGAAAGCGGACAC ((((((....)))..))): -11.1 kcal/mol and 63.7 °C.
With GTGCAAGGAAACTTACAC (((.(((....))).))), the folding enthalpy in series [1] is -21.5 kcal/mol. Also, in series [2], the Tm is 34.8 °C.
Turning to CGTACGCGGAAACGCACG (((..(((....)))))), the folding enthalpy in series [1] was -13.5 kcal/mol. Besides, in series [2], the Tm was 40.7 °C.
In the same order, the values of GGTGGCGAAAGCCGACC ((((((....))).))) are -17.6 kcal/mol and 59.6 °C.
In the same order, the values of GCGGAGGCCGC ((((...)))) are -18 kcal/mol and 58.9 °C.
Consider GATCAGGACCCTGATC ((((((....)))))), for which the folding enthalpy in series [1] was -39.6 kcal/mol. Moreover, in series [2], the Tm is 54.4 °C.
As for GCAAGCGAAAGCTAATGC ((((((....)))..))), the folding enthalpy in series [1] was -15.5 kcal/mol. Further, in series [2], the Tm is 39.4 °C.
Regarding GTTGGTCGAAAGACAAAC (((.(((....))).))), the folding enthalpy in series [1] is -26.5 kcal/mol. Moreover, the Tm in series [2] amounted to 48.5 °C.
In the case of GCGTGCTACGC ((((...)))), in series [1], the folding enthalpy was -18.7 kcal/mol. The Tm in series [2] was 62 °C.
